B1: tRNA (parent)
chain: GUUCCGUUGGCGUAAUGGUAACGCGUCUCCCUCCUAAGGAGAAGACUGCGGGUUCGAGUCCCGUACGGAACG

Variants at the floor of the assay were thinned out. Where only a bound is given, the exact number is not on record here.

These results are taken from the RNAGym collection of RNA variant scans (doi:10.1126/science.aae0568).

In the series the parent is B1. The series is described as follows: yeast fitness relative to wild type (ratio to wild type); higher = fitter; tRNA-Arg(CCU), competitive growth, 37 C, YPD. The method in brief:
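Genotype frequency changes were the basis for Darwinian fitness relative to wild type. The frequencies came from 100-nucleotide paired-end sequencing of gene amplicons from the start population and each end population of pooled yeast strains with tRNA-Arg(CCU) gene variants at the native locus. Competition ran in YPD at 37°C for 24 hours in six replicates, genotypes needed ≥ 100 starting reads, and estimates < 0.5 were set to 0.5.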
As to C30G A42C C55U, the yeast fitness was not above 0.5.

Turning to C29U C33U C66U G67A, the yeast fitness came to 0.598.

Turning to C31G A42U C62U, the yeast fitness was 0.742.

Turning to C31A G56A G67A A69U, the yeast fitness is not above 0.5.

For the variant C30G C34A C49G G50A U64A, the yeast fitness is 0.56.

With C30U C49U U54A, the yeast fitness was not above 0.5.

In the case of C31G A40G G52C, the yeast fitness was not above 0.5.

Take C31G A45G G56U: the yeast fitness is 0.561.

As for C30A A36U, the yeast fitness was 0.697.

With C30A A36C, the yeast fitness was determined as 0.579.

For C31G U47G C49G, the yeast fitness amounted to 0.647.

In the case of C29U A69U, the yeast fitness was 0.868.

As to C29U U32C C62U A70U, the yeast fitness was not above 0.5.

Take C31G A37C C60U: the yeast fitness was not above 0.5.

With C30G C46U A65C, the yeast fitness was not above 0.5.

C30U A45C A65U: the yeast fitness is not above 0.5.

C30A A36U G39A A45G G63U: the yeast fitness was not above 0.5.

As to C31A A36G A57C, the yeast fitness was not above 0.5.

Turning to C30A C33A A57U, the yeast fitness was not above 0.5.

With C31U A43C A69C, the yeast fitness amounted to 0.902.

On to C30A C62U, for which the yeast fitness stood at 0.886.

Consider C31U A40C G56C, for which the yeast fitness is not above 0.5.

Take C30U G56A: the yeast fitness worked out at 0.942.

Turning to C30U U32A, the yeast fitness was 0.883.

For C29U A45C, the yeast fitness came out at 0.778.

For the variant C29U U64A, the yeast fitness came to 0.677.

For the variant C29U U64G, the yeast fitness turned out to be 0.748.

Take C30A C31U U59C: the yeast fitness stood at 0.983.

On to C29U G51C, for which the yeast fitness came to 0.57.

As for C30G C33G C60G C62U, the yeast fitness was not above 0.5.

On to C30G C46A U47G C49A G52A G58C U64G A65G A69G, for which the yeast fitness is not above 0.5.

For the variant C30G G38C G52A C55U, the yeast fitness was not above 0.5.

In the case of C31G C34G A42C C66G, the yeast fitness was not above 0.5.

As to C29U A45U U47C U54A, the yeast fitness was not above 0.5.

Regarding C30G G51C C61G, the yeast fitness was not above 0.5.

Take C30A C49A: the yeast fitness worked out at 0.699.

Take C31A A37U C49A C55U: the yeast fitness is not above 0.5.

Turning to C30U C31U G41C A45G C49U C66U A69G, the yeast fitness is not above 0.5.

Turning to C30U A36C C46U U53A, the yeast fitness was not above 0.5.

With C30U A37C C60U, the yeast fitness came to 0.548.

As to C31G A43G C49U C61A, the yeast fitness is not above 0.5.

C30G C34U A45C U53G C61G: the yeast fitness is not above 0.5.

For C31G A57U A69C, the yeast fitness was not above 0.5.

C31G A57C C62G: the yeast fitness was determined as 0.703.

As to C31A G48C C61A A70G, the yeast fitness was not above 0.5.

With C29U G39U C49G, the yeast fitness is not above 0.5.

For C31G A36U A65U, the yeast fitness worked out at 0.517.

For the variant C30U G52C, the yeast fitness stood at 0.593.

As for C30U G41C A45U, the yeast fitness is not above 0.5.

Take C29U C49U C55G G58A: the yeast fitness is not above 0.5.

For the variant C30A A70C, the yeast fitness was found to be 1.01.

As for C29U U35A A70C, the yeast fitness is not above 0.5.

For the variant C31A C34U U54C A69C, the yeast fitness was not above 0.5.

Consider C29U C31A G38C C60A, for which the yeast fitness is not above 0.5.

With C30A A43G G50C, the yeast fitness was found to be 0.767.

Turning to C29U C33U U54A, the yeast fitness was not above 0.5.

Regarding C30A A36U G38C G39A C66A, the yeast fitness is not above 0.5.

As to C31G A43U C46G C66U A70U, the yeast fitness was not above 0.5.

On to C30A C55U G68A, for which the yeast fitness is not above 0.5.

Take C30A G56A C66G: the yeast fitness is not above 0.5.

For the variant C31G A37C G52C C61G C66U, the yeast fitness is not above 0.5.

As to C30G A40C A42G, the yeast fitness was not above 0.5.

Take C31A G51C C55G A57U C66U: the yeast fitness was 0.564.

On to C29U C30G U59A, for which the yeast fitness came out at 0.617.

As to C31G A37U G39C A42C, the yeast fitness was not above 0.5.

For the variant C31A C33A, the yeast fitness amounted to 0.509.

C31G A36C C49G: the yeast fitness is not above 0.5.

As for C31G C46G G50A, the yeast fitness was found to be 0.552.

On to C30U C46A G63C A70G, for which the yeast fitness was not above 0.5.

As to C29U G38A G48C A57G, the yeast fitness is not above 0.5.

Turning to C30U G50C U59A, the yeast fitness is not above 0.5.

C31G U35C C46U: the yeast fitness was determined as 0.582.

As for C31A A36G, the yeast fitness amounted to 0.78.

Take C30U U59G C66U G68A: the yeast fitness is not above 0.5.

C30A C55G C66U: the yeast fitness was not above 0.5.

For C29U G39A G67A, the yeast fitness was found to be 0.565.

C29U G41U: the yeast fitness stood at 0.769.

With C31G C33U A40C, the yeast fitness turned out to be 0.6.

Turning to C31A G44C C60G, the yeast fitness is not above 0.5.

As for C30U C46G C49U, the yeast fitness worked out at 0.641.

Take C30A A40C: the yeast fitness turned out to be 0.712.

For the variant C30A U35C U59C G63A, the yeast fitness turned out to be 0.584.

Regarding C30U G58C C66U, the yeast fitness stood at 0.663.

For C30A G39U, the yeast fitness is 0.772.

Turning to C30A G39A, the yeast fitness is 0.833.

In the case of C30U U32A A36U A37U C62U, the yeast fitness was not above 0.5.

For C31G C66U, the yeast fitness worked out at 0.867.

For C31U A40G G48C A57U U59A A69C, the yeast fitness is not above 0.5.

Take C31A A43U A57G: the yeast fitness was determined as 0.559.

As for C30G G41C G68A, the yeast fitness was not above 0.5.

Consider C30U G67U, for which the yeast fitness came out at 0.83.

As for C31A A43U C61A, the yeast fitness is not above 0.5.

As for C30G C33G A36C A37U A43U, the yeast fitness was not above 0.5.

For C30G U47C G51A C66U, the yeast fitness is not above 0.5.

Turning to C30U A57G, the yeast fitness came out at 0.709.

Regarding C31A G52C U64C, the yeast fitness is not above 0.5.

Turning to C29U C33A A36C A42C A45G, the yeast fitness was not above 0.5.

Regarding C30G A42C U59A C60U, the yeast fitness was determined as 0.507.

On to C31U A37C, for which the yeast fitness was determined as 0.761.

Take C31G A40G C46A: the yeast fitness came to 0.618.

Consider C30G U32C, for which the yeast fitness amounted to 0.708.

Regarding C30U A45U A69G, the yeast fitness turned out to be 0.566.

For C30U A45U A69U, the yeast fitness amounted to 0.797.

Take C30U A45C A69U: the yeast fitness came to 0.704.

Turning to C30G A36U C61U, the yeast fitness worked out at 0.504.

Consider C30A A42C C66A, for which the yeast fitness is 0.719.

With C31G C55G A65G, the yeast fitness was not above 0.5.

As to C31G A45G, the yeast fitness worked out at 0.809.

In the case of C31G C61G, the yeast fitness was determined as 0.623.

For C29U G44C C49U A57U A69U, the yeast fitness is not above 0.5.

With C31U A42G C55U, the yeast fitness is 0.511.

Take C30U C33A: the yeast fitness turned out to be 0.672.

Regarding C30G G44C G51C A69U, the yeast fitness was not above 0.5.

C29U A43C A69U: the yeast fitness amounted to 0.673.

As for C29U U47G C49G A70G, the yeast fitness is not above 0.5.

Turning to C29U G39U, the yeast fitness was 1.07.

On to C29U G39C, for which the yeast fitness was found to be 0.65.

Consider C31G A57U G58C, for which the yeast fitness was not above 0.5.

With C30A U54C G63A, the yeast fitness stood at 0.601.

On to C30G G52C A65C, for which the yeast fitness is not above 0.5.

For C30U A57G A70U, the yeast fitness came out at 0.558.

For the variant C30U C55A, the yeast fitness came out at 0.667.

For C31A C49A G56A A65G C66A G68C, the yeast fitness is not above 0.5.

Turning to C31A U64G A69C, the yeast fitness was not above 0.5.

On to C30U C46U G52C, for which the yeast fitness was not above 0.5.

Regarding C29U U59G, the yeast fitness is 0.83.

For C31G C49G C62U G67C G68A, the yeast fitness was 0.539.

In the case of C31G A42C C55U G68A, the yeast fitness stood at 0.542.

Regarding C30A U64G, the yeast fitness turned out to be 0.793.

Consider C29U C31U U54G A65U A69U, for which the yeast fitness was not above 0.5.

For the variant C29U C66G A70C, the yeast fitness was not above 0.5.

Turning to C31G A36C C61U, the yeast fitness was not above 0.5.

For C30A C60A C62A, the yeast fitness was not above 0.5.

With C30G G58C C60U A65G, the yeast fitness is not above 0.5.

Consider C31A G38A, for which the yeast fitness was 0.792.

For the variant C31G U35A G56A G63A, the yeast fitness was not above 0.5.

As to C31G G63C A65C, the yeast fitness is not above 0.5.

For C30U G38C C62G, the yeast fitness is not above 0.5.

Consider C30U C31U A42U G67A, for which the yeast fitness came to 0.537.

For the variant C30A C31U, the yeast fitness is 1.

With C29U C30A U59G A69C, the yeast fitness was not above 0.5.

For the variant C30U A36G G44A, the yeast fitness is 0.638.

For C29U C31A A43G G67C, the yeast fitness is not above 0.5.

As to C30U G38C G63A A70G, the yeast fitness is not above 0.5.

In the case of C31G A45U G58U C62U, the yeast fitness was not above 0.5.

For C31U A43C U54C, the yeast fitness was 0.596.

C30A A43U C61U: the yeast fitness worked out at 0.602.

Turning to C29U C62U A70U, the yeast fitness is 0.532.

For C31G A45U C49G A70U, the yeast fitness is not above 0.5.

C29U A43U G52C U59A: the yeast fitness is not above 0.5.

As to C29U A42U A43U U54C C55G, the yeast fitness is not above 0.5.

In the case of C31G G44C G52C C60G, the yeast fitness was not above 0.5.

For C31G U64C G67A, the yeast fitness was not above 0.5.

Regarding C29U A43G C49A, the yeast fitness amounted to 0.615.

Regarding C29U C30U U59A G63C, the yeast fitness was not above 0.5.

With C31G C62G, the yeast fitness was 0.827.

C30U U54G U59G: the yeast fitness amounted to 0.655.

For the variant C30U G38C U59A, the yeast fitness is not above 0.5.

Turning to C30G A43U G48C C55A C66U, the yeast fitness was not above 0.5.

In the case of C29U A45C A57G A65U, the yeast fitness was not above 0.5.

As for C31G C34U A40C G41A, the yeast fitness is not above 0.5.

With C30U G50A, the yeast fitness came out at 0.83.

Regarding C30A A42U C55G, the yeast fitness is not above 0.5.

Consider C29U G50C A70G, for which the yeast fitness is not above 0.5.

As to C29U G44C U54A, the yeast fitness was found to be 0.55.

Take C31G A43G C49U G68A: the yeast fitness was 0.558.

Take C31A C49U: the yeast fitness came out at 0.867.
